Here are results for 15 compounds from PMC8273112 (ACS Infectious Diseases, 2021).

Structures can show the parent of a compound that is named as a salt. Where two headings read alike, the source gives them in different places.

Series [1] has as its system Plasmodium falciparum strain Dd2. The experiment in a line: SYBR Green growth inhibition assay, P. falciparum Dd2. In kind it is cell-based.
The test system of series [2] is P. falciparum strain Tm90–C2B. The experiment in a line: SYBR Green growth inhibition assay, P. falciparum Tm90-C2B. In kind it is cell-based, Plasmodium falciparum. Particulars: read-out: IC50 Tm90–C2B. In outline:
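Human erythrocytes (≤28 days old), 2% hematocrit, asynchronous culture at 0.2% initial parasitemia, in RPMI-1640 with HEPES, hypoxanthine, glucose, glutamine and Albumax II. 2-fold serial dilution starting at 20 μM, quadruplicate. Incubated 72 h at 37 °C under 5% O2/5% CO2/90% N2. SYBR Green I dye-detergent added for at least 1 h in the dark; fluorescence read at 497/520 nm, normalized to untreated wells, plotted against log concentration.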

Series [3] can be described thus: HepG2 cytotoxicity assay. In kind it is cell-based, human. The note with it: human, HepG2 cells.
The test system of series [4] is Plasmodium yoelii. Particulars: at any dose level; no reference given; cited from earlier work.
For series [5], the system named is P. falciparum A6 (SB1-A6). Nature of the series: SYBR Green growth inhibition assay, P. falciparum A6. In kind it is cell-based, Plasmodium falciparum. The note with it: 72 h, read-out: IC50 A6. In outline:
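Asynchronous parasites grown in human erythrocytes in RPMI-1640 with HEPES, hypoxanthine and Albumax II under 5% O2/5% CO2/90% N2 at 37 °C. Test compound in 2-fold serial dilution from 20 μM, run in quadruplicate, at 2% hematocrit and 0.2% starting parasitemia for 72 h. SYBR Green I lysis dye added for ≥1 h in the dark. Fluorescence read at 497/520 nm, normalized to untreated wells and plotted against log concentration.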

Series [6] concerns HepG2 cells. Nature of the series: HepG2 cytotoxicity assay. In kind it is cell-based, human. The note with it: read-out: IC50 cytotoxicity, 24 h drug, 24 h recovery.
Series [7] concerns Plasmodium falciparum strain D6. The experiment in a line: SYBR Green growth inhibition assay, P. falciparum D6. The series is classed as cell-based. Particulars: read-out: IC50 D6.
For series [8], the system named is P. falciparum. Particulars: cited from earlier work.
In series [9] the test system is Leishmania donovani. The note with it: read-out: in vitro IC50 Leishmania donovani; cited from earlier work.
Series [10] deals with Plasmodium yoelii. Nature of the series: Modified 4-day Peters test, murine malaria. The series is classed as in vivo, Plasmodium yoelii in mice. Particulars: for P. yoelii ED50 / P. yoelii ED90: oral gavage days 1–4, parasitemia day 5, mice; for P. yoelii NRD (nonrecrudescence dose, cure dose): oral gavage up to 25 mg/kg/day, no parasites at day 30.
For series [11] the following is noted: cited from earlier work.
For series [12], the system named is Toxoplasma gondii. Particulars: cited from earlier work.
Series [13] relates to P. berghei. The note with it: cited from earlier work.
In series [14] the test system is Babesia microti. The note with it: oral; cited from earlier work.
Series [15] is described as follows: Murine microsomal stability. In kind it is in vitro ADME. Particulars: for CLint scaled at 1 μM / half-life at 1 μM: mouse, pooled murine liver microsomes; for CLint scaled at 1 μM: pH 7.4; for half-life at 1 μM: pH 7.4, murine microsomal stability, t1/2, 1 μM. On the technique in general: Microsomes from liver hold many membrane-bound enzymes, among them those of drug oxidation.

Where [16] appears, read: Plasmodium falciparum, DD2, 72 h, read-out: IC50 Dd2.
[17] abbreviates: Plasmodium falciparum, TM90, 72 h.
[18] abbreviates: read-out: IC50 Dd2, multidrug-resistant P. falciparum strain Dd2, 72 h.
The mark [19] stands for this setting: multidrug-resistant clinical isolate also resistant to atovaquone, 72 h.
[20] abbreviates: P. falciparum pan-sensitive strain D6, 72 h, average of two to four determinations.
Setting [21] is: in-house derived mutant line resistant to respiratory antagonists.
Setting [22] is: Plasmodium falciparum, D6, 72 h.
Setting [23] is: 0.5 mg/mL protein, 37 °C, 1 h, NADPH.

For the compound `CCN(CC)CCCC(C)Nc1ccnc2cc(Cl)ccc12` (centres unmarked) [chloroquine, reference compound], the IC50 stood at 0.07 µM in series [1] (setting [16]), 0.297 µM in series [2] (setting [17]) and 0.016 µM in series [5] (Plasmodium falciparum). In addition, the half-inhibitory concentration (IC50) at 24 h in [3] was 181 µM. Also, in [4], the “cure in P. yoelii model” value is “not curative”.
`N=C(NN=Cc1ccc(O)cc1)NN=Cc1ccc(O)cc1` [Compound 25, 2,2′-Bis[(4-phenol)methylene]carbonimidic Dihydrazide Hydrochloride]: the IC50 turned out to be 0.24 µM in [1] (setting [18]); 0.286 µM in series [2] (setting [19]); 39 µM in series [6]; 0.143 µM in series [7] (setting [20]); 0.278 µM in series [5] (setting [21]).
On to `Cl.Cl.Cl.N=C(N)c1cccc(/C=N/N=C(\N)N/N=C/c2cccc(C(=N)N)c2)c1` [CGP 40215A], for which the “IC50 value against P. falciparum in vitro” value in series [8] is reported as “low micromolar”. The IC50 in [9] was 18 µM.
In the case of `N=C(NN=Cc1ccc([N+](=O)[O-])cc1)NN=Cc1ccc([N+](=O)[O-])cc1` [Compound 27, 2,2′-Bis[(4-nitrophenyl)methylene]carbonimidic Dihydrazide Hydrochloride], the IC50 in [1] (setting [16]) turned out to be 0.198 µM; in series [2] (setting [17]), 0.247 µM; in series [7] (setting [22]), 0.096 µM; in series [5] (Plasmodium falciparum), 0.085 µM. In series [3], this compound came in with an IC50 at 24 h of over 200 µM.
`N=C(NN=Cc1ccc(S(N)(=O)=O)cc1)NN=Cc1ccc(S(N)(=O)=O)cc1` [Compound 31, 2,2′-Bis[(4-sulphonamidophenyl)methylene]carbonimidic Dihydrazide Hydrochloride]: the half-maximal inhibitory concentration (IC50) is over 5 µM in series [1] (setting [18]); over 5 µM in series [2] (setting [19]); over 200 µM in series [6]; over 5 µM in [7] (setting [20]); over 5 µM in series [5] (setting [21]).
Turning to `N=C(NN=Cc1cccc(-n2cnnn2)c1)NN=Cc1cccc(-n2cnnn2)c1` [Compound 34, 2,2′-Bis[(3-tetrazole-1-phenyl)methylene]carbonimidic Dihydrazide Hydrochloride], the half-inhibitory concentration (IC50) in series [1] (setting [18]) was over 5 µM; in series [2] (setting [19]), over 5 µM; in series [6], 107 µM; in series [7] (setting [20]), 1.65 µM; in [5] (setting [21]), 4.79 µM.
Regarding `N=C(NN=Cc1ccc(C(=O)O)cc1)NN=Cc1ccc(C(=O)O)cc1` [Compound 29, 2,2′-Bis[(phenyl-4-carbonate)methylene]carbonimidic Dihydrazide Hydrochloride], the IC50 in [1] (setting [18]) is over 5 µM; in series [2] (setting [19]), over 5 µM; in series [6], over 200 µM; in series [7] (setting [20]), over 5 µM; in series [5] (setting [21]) it was over 5 µM.
Take `Cl.N#Cc1ccc(C=NNC(=N)NN=Cc2ccc(C#N)cc2)cc1` [Compound 22, 2,2′-Bis[(4-cyanophenyl)methylene]carbonimidic Dihydrazide Hydrochloride]: the IC50 in [1] (setting [16]) was 0.166 µM; in [2] (setting [17]) it was 0.312 µM; in [7] (setting [22]), 0.058 µM; in series [5] (Plasmodium falciparum), 0.076 µM. Further, the IC50 at 24 h in series [3] is over 200 µM. For the same compound, the “P. yoelii ED50” value in [10] is given as 2.7 mg/kg/day. In addition, the “P. yoelii ED90” value in series [10] was 7.7 mg/kg/day. For the same compound, in series [10], the “P. yoelii NRD (nonrecrudescence dose, cure dose)” value (“P. yoelii NRD” for short) is over 25 mg/kg/day.
For the compound `N=C(NN=Cc1ccc2c(c1)OC(F)(F)O2)NN=Cc1ccc2c(c1)OC(F)(F)O2` [Compound 36, 2,2′-Bis{[4-(2,2-difluoro-2,3-dioxazolo)]phenyl}methylene]carbonimidic Dihydrazide Hydrochloride], the IC50 in [1] (setting [18]) is 0.8 µM; in series [2] (setting [19]) it was 0.905 µM; in series [6], over 200 µM; in series [7] (setting [20]) it was 0.25 µM; in series [5] (setting [21]) it was 0.235 µM.
Turning to `N=C(NN=Cc1ccc(-n2cnnn2)cc1)NN=Cc1ccc(-n2cnnn2)cc1` [Compound 35, 2,2′-Bis[(4-tetrazole-1-phenyl)methylene]carbonimidic Dihydrazide Hydrochloride], the IC50 in series [1] (setting [18]) was over 5 µM; in series [2] (setting [19]) it was over 5 µM; in series [6], over 200 µM; in series [7] (setting [20]), 0.838 µM; in series [5] (setting [21]), over 5 µM.
For `Cl.N=C(NN=Cc1ccc(Cl)cc1)NN=Cc1ccc(Cl)cc1` [robenidine, 1,3-Bis(p-chlorobenzylideneamino)guanidine hydrochloride, reference compound], the IC50 worked out at 0.814 µM in [1] (setting [16]), 1.32 µM in series [2] (setting [17]), 0.324 µM in series [7] (setting [22]) and 0.41 µM in [5] (Plasmodium falciparum). This compound also had an IC50 at 24 h in [3] of 30 µM. For the same compound, the “P. yoelii ED50” value in [10] is 1.6 mg/kg/day. In addition, the “P. yoelii ED90” value in [10] worked out at 4.9 mg/kg/day. Besides, the “P. yoelii NRD” value in series [10] is listed as over 25 mg/kg/day. The absorption result in series [11] is recorded as “poorly absorbed”. Also, the “in vitro IC50 Toxoplasma gondii” value in series [12] is 0.03 µg/mL. For the same compound, the “activity in vivo against P. berghei” value in series [13] is listed as “moderate activity”. Also, in series [14], the “murine in vivo nonrecrudescence dose Babesia microti” value is recorded as 100 mg/kg/day. Also, the “murine microsomal stability, t1/2” value in [15] (1 μM, 0.5 mg/mL protein, 37 °C, 1 h, NADPH) worked out at 2.6442 h. Moreover, the CLint scaled at 1 μM in series [15] came to 34.4 mL/min/kg. Further, in [15] (setting [23]), the half-life at 1 μM was over 2.5 h.
For “2,2′-Bis[(4-carbonamidophenyl)methylene]carbonimidic Dihydrazide Hydrochloride [Compound 30]”, the IC50 is 0.405 µM in series [1] (setting [18]); 0.727 µM in [2] (setting [19]); 42 µM in series [6]; 0.527 µM in [7] (setting [20]); 0.516 µM in [5] (setting [21]).
As to `N=C(NN=Cc1ccc(-c2ccccc2)cc1)NN=Cc1ccc(-c2ccccc2)cc1` [Compound 26, 2,2′-Bis[(4-diphenyl)methylene]carbonimidic Dihydrazide Hydrochloride], the IC50 in series [1] (setting [18]) was 0.087 µM; in series [2] (setting [19]), 0.071 µM; in series [6] it was over 200 µM; in [7] (setting [20]) it was 0.015 µM; in series [5] (setting [21]), 0.033 µM.
As for `O=C1C(O)=C([C@H]2CC[C@H](c3ccc(Cl)cc3)CC2)C(=O)c2ccccc21` [atovaquone, reference compound], the IC50 in series [1] (setting [16]) is under 0.001 µM; in series [2] (setting [17]), over 5 µM; in series [7] (setting [22]), under 0.001 µM; in [5] (Plasmodium falciparum), over 5 µM. Half-maximal inhibition in series [3] (IC50 at 24 h) required 72 µM.
With `Cl.N=C(N/N=C/c1ccc(OC(F)(F)F)cc1)N/N=C/c1ccc(OC(F)(F)F)cc1` [Compound 16, 2,2′-Bis[(4-trifluoromethoxyphenyl)methylene]carbonimidic Dihydrazide Hydrochloride], the IC50 in [1] (Plasmodium falciparum, DD2, 48 h, read-out: IC50 Dd2, 48 h) amounted to 0.41 µM; in series [1] (setting [16]), 0.083 µM; in [1] (Plasmodium falciparum, DD2, 72 h, read-out: IC50 Dd2, 72 h), 0.195 µM; in series [1] (Plasmodium falciparum, DD2, 96 h, read-out: IC50 Dd2, 96 h), 0.192 µM; in [2] (setting [17]) it was 0.114 µM; in series [7] (setting [22]), 0.039 µM. For the same compound, the IC50 in series [5] (Plasmodium falciparum) stood at 0.052 µM. Besides, in series [10], the “P. yoelii ED50” value was 1.2 mg/kg/day. Besides, the “P. yoelii ED90” value in [10] was determined as 3.7 mg/kg/day. For the same compound, in [10], the “P. yoelii NRD” value turned out to be 12.5 mg/kg/day. In series [15], this compound gave a CLint scaled at 1 μM of 31.7 mL/min/kg. Also, in [15] (setting [23]), the half-life at 1 μM is over 2.5 h.

Usually IC50 stands for the concentration that inhibits the measured activity by half. The CLint scaled is the capacity of the preparation to metabolise the compound, expressed as a volume cleared per time. Read a high CLint scaled as faster metabolism. As usually defined, the half-life is the time in which the quantity being followed falls by half.
